Measured values published in ChEMBL document CHEMBL1142258, “Discovery of a series of aminopiperidines as novel iNOS inhibitors” (Bioorg Med Chem Lett, 2008).

How the values were obtained:
Nitric oxide synthase 3 = target: T1, Nitric oxide synthase 3 (Homo sapiens, UniProt P29474); test: Inhibition of human eNOS expressed in insect SF9 cells after 1 hr
T1 sequence (P29474 whole entry): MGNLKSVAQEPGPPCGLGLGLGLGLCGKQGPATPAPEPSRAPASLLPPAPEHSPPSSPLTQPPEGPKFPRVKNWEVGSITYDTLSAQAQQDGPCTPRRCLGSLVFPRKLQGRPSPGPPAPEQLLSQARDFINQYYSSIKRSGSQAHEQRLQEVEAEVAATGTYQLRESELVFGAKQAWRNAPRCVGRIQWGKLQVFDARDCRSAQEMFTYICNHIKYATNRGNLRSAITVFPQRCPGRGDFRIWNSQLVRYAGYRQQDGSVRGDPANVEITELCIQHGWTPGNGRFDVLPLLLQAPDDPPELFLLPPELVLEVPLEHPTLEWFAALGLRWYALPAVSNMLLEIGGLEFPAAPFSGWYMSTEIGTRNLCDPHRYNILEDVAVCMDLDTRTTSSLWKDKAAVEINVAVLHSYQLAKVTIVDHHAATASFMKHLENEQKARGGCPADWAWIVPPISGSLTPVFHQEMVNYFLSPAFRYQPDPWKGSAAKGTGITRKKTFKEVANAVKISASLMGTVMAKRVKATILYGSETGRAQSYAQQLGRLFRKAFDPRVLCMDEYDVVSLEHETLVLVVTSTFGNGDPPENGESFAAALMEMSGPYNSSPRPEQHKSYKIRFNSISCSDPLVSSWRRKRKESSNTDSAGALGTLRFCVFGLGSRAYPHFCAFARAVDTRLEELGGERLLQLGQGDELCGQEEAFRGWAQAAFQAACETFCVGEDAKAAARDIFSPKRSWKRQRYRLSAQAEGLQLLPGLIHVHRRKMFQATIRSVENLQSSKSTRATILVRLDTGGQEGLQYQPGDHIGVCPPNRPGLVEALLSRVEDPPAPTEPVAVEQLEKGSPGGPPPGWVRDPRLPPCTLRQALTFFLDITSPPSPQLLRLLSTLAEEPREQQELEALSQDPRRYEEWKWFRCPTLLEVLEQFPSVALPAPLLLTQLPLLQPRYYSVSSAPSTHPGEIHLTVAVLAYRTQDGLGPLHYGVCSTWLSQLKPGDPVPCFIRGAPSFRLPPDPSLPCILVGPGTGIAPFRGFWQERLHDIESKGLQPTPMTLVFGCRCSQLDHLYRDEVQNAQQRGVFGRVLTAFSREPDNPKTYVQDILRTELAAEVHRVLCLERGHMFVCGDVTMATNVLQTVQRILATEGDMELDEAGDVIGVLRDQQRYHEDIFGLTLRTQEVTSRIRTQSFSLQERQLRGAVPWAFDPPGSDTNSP
In short: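 Human recombinant eNOS from SF9 cells, tested at eight concentrations. Conditions: 10 nM [3H]arginine with NADP+/G6P/G6PDH, MgCl2, FAD, FMN, BH4, plus 25 nM calmodulin, 0.5 mM CaCl2 and 3.5 mM glutathione, in 50 mM Hepes for 1 h at 37 °C. Citrulline was resin-separated and counted, with AMT background. IC50 from one-site fit, geometric mean of ≥3 runs.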

[1] = target: T2, Nitric oxide synthase, inducible (Homo sapiens, UniProt P35228); test: Inhibition of human iNOS expressed in human DLD1 cells after 1 hr; assay type: cell-based, DLD-1
In short: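 Human iNOS endogenously expressed in DLD-1 cells, eight compound concentrations. Incubated 1 h at 37 °C in 50 mM Hepes with 10 nM [3H]arginine, [14C]citrulline internal standard, β-NADP+, G6P, MgCl2, G6P dehydrogenase, FAD, FMN and BH4. [3H]citrulline was separated on cation-exchange resin and counted; AMT defined background.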

Nitric oxide synthase 1 [2] = target: T3, Nitric oxide synthase 1 (Homo sapiens, UniProt P29475); test: Inhibition of human nNOS expressed in insect SF9 cells after 1 hr
Homo sapiens = species: Homo sapiens; test: Selectivity for human eNOS to human iNOS
In short: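 Ratio of eNOS IC50 to iNOS IC50, both from [3H]arginine→[3H]citrulline conversion. iNOS was endogenous to DLD-1 cells; eNOS was human recombinant expressed in SF9 cells. Each used 10 nM [3H]arginine with NADP+/G6P/FAD/FMN/BH4 cofactors in 50 mM Hepes for 1 h at 37 °C. The eNOS reaction also had calmodulin, CaCl2 and glutathione. Citrulline was separated by cation exchange and counted. IC50s came from eight concentrations, as geometric means of ≥3 runs.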

[3] = target: T2, Nitric oxide synthase, inducible; test: Inhibition of cytokine-induced iNOS activity in human DLD1 cells after 24 hrs; assay type: cell-based, DLD-1
In short: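 DLD-1 cells were seeded 3 days ahead, then given fresh medium with 20 ng/mL IFNγ, 4 ng/mL TNFα, 2 ng/mL IL1β and 1 mM L-arginine. Compound titrations in 50 mM Hepes pH 7.4 were added at eight concentrations for 24 h at 37 °C, 5% CO2. Nitrite was read with Griess reagent at 540 nm.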

[4] = target: T4, Nitric oxide synthase 3 (Homo sapiens) (UniProt P29474); test: Inhibition of human eNOS expressed in insect SF9 cells at 10 uM after 1 hr
T4 sequence (whole entry): T1 sequence (P29474 whole entry)

[5] = target: T2, Nitric oxide synthase, inducible; test: Inhibition of cytokine-induced iNOS activity in human DLD1 cells at 10 uM after 24 hrs; assay type: cell-based; settings: DLD-1
[6] = target: T2, Nitric oxide synthase, inducible; test: Inhibition of human iNOS expressed in human DLD1 cells at 10 uM after 1 hr; assay type: cell-based; settings: DLD-1
Nitric oxide synthase 1 [7] = target: T3, Nitric oxide synthase 1; test: Inhibition of human nNOS expressed in insect SF9 cells at 10 uM after 1 hr
In short: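 Human recombinant nNOS expressed in SF9 cells, incubated with test compound, 10 nM [3H]arginine and [14C]citrulline (80–120 nM) internal standard in 50 mM Hepes for 1 h at 37 °C. Cofactors were β-NADP+, G6P, MgCl2, G6P dehydrogenase, FAD, FMN, BH4, 25 nM calmodulin, 0.5 mM CaCl2 and 3.5 mM glutathione. After MES stop and cation-exchange filtration, [3H]citrulline was counted; background came from 10 µM AMT.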

T2 sequence (P35228 whole entry): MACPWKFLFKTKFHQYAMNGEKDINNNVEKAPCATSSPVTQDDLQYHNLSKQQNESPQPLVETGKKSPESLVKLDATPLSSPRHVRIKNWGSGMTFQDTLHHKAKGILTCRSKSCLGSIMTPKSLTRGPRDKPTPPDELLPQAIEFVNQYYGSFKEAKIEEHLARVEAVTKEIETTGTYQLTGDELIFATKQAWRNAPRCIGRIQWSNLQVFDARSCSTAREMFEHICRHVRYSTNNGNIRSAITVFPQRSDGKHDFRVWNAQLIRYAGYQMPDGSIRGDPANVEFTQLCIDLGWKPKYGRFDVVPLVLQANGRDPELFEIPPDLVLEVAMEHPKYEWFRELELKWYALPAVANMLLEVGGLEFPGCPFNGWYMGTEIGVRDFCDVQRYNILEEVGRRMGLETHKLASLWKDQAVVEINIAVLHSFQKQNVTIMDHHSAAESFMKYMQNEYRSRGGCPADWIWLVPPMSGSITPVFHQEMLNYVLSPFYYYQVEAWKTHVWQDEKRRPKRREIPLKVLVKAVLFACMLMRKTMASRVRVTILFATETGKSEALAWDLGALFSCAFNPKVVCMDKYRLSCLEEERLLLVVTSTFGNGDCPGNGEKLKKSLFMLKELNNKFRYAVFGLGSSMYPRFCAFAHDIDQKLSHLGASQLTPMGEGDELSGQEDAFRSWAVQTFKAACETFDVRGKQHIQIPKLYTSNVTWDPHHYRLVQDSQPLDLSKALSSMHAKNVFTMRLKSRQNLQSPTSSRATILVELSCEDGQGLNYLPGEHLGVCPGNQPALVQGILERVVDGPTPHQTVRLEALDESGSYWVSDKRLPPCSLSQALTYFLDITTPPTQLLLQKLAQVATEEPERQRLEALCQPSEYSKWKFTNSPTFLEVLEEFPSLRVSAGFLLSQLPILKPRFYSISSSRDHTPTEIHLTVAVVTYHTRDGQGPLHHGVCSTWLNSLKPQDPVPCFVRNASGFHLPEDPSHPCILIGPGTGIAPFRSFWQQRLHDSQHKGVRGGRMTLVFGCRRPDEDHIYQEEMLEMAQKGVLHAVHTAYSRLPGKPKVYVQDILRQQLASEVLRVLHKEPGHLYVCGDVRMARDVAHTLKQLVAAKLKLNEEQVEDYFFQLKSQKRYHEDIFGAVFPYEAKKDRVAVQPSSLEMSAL
T3 sequence (P29475 whole entry): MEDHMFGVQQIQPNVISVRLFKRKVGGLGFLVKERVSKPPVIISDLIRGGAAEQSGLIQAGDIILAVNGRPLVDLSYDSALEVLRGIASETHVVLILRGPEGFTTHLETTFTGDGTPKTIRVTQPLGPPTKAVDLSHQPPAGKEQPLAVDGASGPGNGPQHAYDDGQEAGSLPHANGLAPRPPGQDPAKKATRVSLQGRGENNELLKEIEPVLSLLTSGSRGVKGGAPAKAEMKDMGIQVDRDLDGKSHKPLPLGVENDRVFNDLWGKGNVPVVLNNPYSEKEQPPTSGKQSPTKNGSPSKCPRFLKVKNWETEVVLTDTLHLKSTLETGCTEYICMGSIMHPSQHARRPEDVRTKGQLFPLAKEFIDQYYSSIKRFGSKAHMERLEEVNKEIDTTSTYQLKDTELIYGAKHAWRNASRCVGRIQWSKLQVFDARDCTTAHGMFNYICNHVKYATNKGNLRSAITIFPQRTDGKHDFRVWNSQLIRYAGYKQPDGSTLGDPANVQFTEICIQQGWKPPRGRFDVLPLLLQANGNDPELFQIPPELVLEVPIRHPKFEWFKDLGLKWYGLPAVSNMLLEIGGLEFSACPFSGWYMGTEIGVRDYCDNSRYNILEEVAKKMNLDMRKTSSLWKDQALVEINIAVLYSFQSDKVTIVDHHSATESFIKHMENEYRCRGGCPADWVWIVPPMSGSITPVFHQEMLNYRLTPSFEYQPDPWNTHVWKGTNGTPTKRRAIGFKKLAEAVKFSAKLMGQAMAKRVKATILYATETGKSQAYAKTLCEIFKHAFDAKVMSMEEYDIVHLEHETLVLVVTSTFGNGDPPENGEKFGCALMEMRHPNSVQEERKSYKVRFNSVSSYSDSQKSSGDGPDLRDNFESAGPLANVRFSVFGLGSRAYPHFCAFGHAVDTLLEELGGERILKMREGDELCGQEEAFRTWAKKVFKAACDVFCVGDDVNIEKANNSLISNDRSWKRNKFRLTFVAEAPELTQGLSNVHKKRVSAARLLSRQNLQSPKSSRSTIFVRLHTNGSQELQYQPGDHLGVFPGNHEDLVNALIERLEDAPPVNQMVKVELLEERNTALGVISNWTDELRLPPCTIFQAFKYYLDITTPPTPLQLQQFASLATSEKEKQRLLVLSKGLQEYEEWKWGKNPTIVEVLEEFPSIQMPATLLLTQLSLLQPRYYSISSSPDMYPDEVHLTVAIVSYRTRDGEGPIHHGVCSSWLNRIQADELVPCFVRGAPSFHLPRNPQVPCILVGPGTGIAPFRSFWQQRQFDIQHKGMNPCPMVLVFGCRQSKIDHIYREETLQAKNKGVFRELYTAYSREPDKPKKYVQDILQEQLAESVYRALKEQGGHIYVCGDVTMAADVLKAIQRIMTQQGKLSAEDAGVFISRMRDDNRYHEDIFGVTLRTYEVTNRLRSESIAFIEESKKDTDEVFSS

SMILES	IC50 (Nitric oxide synthase 3) [µM]	IC50 [1] [µM]	IC50 (Nitric oxide synthase 1 [2]) [µM]	Ratio IC50 (Homo sapiens)	IC50 [3] [µM]	inhibition [4] [%]	inhibition [5] [%]	inhibition [6] [%]	inhibition (Nitric oxide synthase 1 [7]) [%]
CCN(Cc1cc(Cl)ccc1C#N)C1CCNCC1	1	0.1	0.36	10	0.58				
CC(C)CN(Cc1cc(Cl)ccc1C#N)C1CCCNC1 (centres undefined)		0.29	2.5	> 15	1.2	15			
CN1CCC(N(C)Cc2ccccc2)CC1							< 15	< 15	
CCCN1CCC(N(C)Cc2cc(Cl)ccc2C#N)CC1	1.1	0.67	0.81	2	4.4				
CC(C)CN(Cc1cc(Cl)ccc1C#N)[C@@H]1CCCNC1		0.26	1.2	> 25	1.5	23			
CN(Cc1cc(Cl)ccc1C#N)C1CCN(Cc2ccccc2)CC1	4.3	0.27	1.8	16	3.5				
CN1CCC(N(C)Cc2cc(Cl)ccc2C(F)(F)F)CC1	1.4	0.7	0.78	2			48		
N#Cc1ccc(Cl)cc1CN(c1ccccc1)C1CCNCC1		0.66		> 15	8	0			33
CCCN(Cc1cc(Cl)ccc1C#N)C1CCNCC1	1.7	0.13	0.14	13	0.28				
CN(Cc1cc(Cl)ccc1C#N)C1CCNC1 (centres undefined)	4	1.2	1.2	3			33		
CN1CCC(N(C)Cc2cc(Br)ccc2C#N)CC1	0.81	0.21	0.53	4	3.7				
CN1CCC(N(C)Cc2cc(Cl)ccc2Br)CC1	0.82	0.42	0.59	2			51		
N#Cc1ccc(Cl)cc1CN(CC1CC1)C1CCNCC1	2.1	0.16	0.748	13	1.4				
CC(C)CN(Cc1cc(Cl)ccc1C#N)[C@@H]1CCCN(C)C1		0.47	4.9	> 15	0.66	0			
CC(=N)NCCCC[C@H](N)C(=O)O [L-NIL]	2.5	0.28	6	9	31				
CC(=N)NCCSCC[C@H](N)C(=O)O [GW-274150]		0.22	8.4	> 45		< 15	26		
CCN1CCC(N(C)Cc2cc(Cl)ccc2C#N)CC1	0.45	0.37	0.37	1	4.5				
CCCCN(Cc1cc(Cl)ccc1C#N)C1CCNCC1		0.57			5				
